Active and inactive are the calls of the source. No cut-off for these calls is given here.

For data set [1], the target named is Phosphatidylinositol 4-kinase beta (Homo sapiens, UniProt Q9UBF8). Description: Inhibition of PI4Kbeta by luminescent kinase assay.
The subject of data set [2] is Tumour. Nature of the data set: Drug uptake in tumor of nude rowett rat bearing human RT112 cells at 4.25 mg/kg, po administered as a single dose after 16 hrs by LC-MS/MS analysis. It counts as ADME, organism-based, Neoplasm, RT-112. Set-up: dose 4.25 mg/kg, route oral. To be noted: in vivo. A digest of the protocol:
(§1)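 Nude Rowett rats bearing subcutaneous RT112 tumors (n = 4) received a single gavage of monophosphate salt at 4.25 or 8.51 mg/kg free base in acetate buffer pH 4.6/PEG300. Tumors were collected at intervals after dosing, frozen and homogenized in an equal volume of ice-cold PBS. Compound levels were measured by LC-MS/MS (LOQ 3 ng/mL).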

Data set [3] can be described thus: Cmax in plasma of RT112/luc1 cells implanted athymic nude mouse at 20 mg/kg, po by LC/MS/MS analysis. It counts as ADME, organism-based. Set-up: dose 20 mg/kg, route oral. A digest of the protocol:
(§2)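 Female athymic nude mice carried subcutaneous RT112/luc1 tumors (5×10^6 cells, 50% Matrigel; about 300–400 mm3). Dosing was either 5 mg/kg iv by tail vein in NMP/PEG200 (1:9) or 20 mg/kg oral suspension in PEG300/D5W (2:1). Groups of mice (n = 4) were sacrificed at 0.083–24 h. Plasma and tumor levels were measured by LC-MS/MS (LOQ 5 ng/mL, 10 ng/g).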

Data set [4] has as its target MAP kinase-interacting serine/threonine-protein kinase 1 (Homo sapiens, UniProt Q9BUB5). Description: Inhibition of recombinant MNK1. In a few lines: (§3)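 Purified recombinant kinases under optimized conditions with peptide substrates. ATP was set at each kinase's Km. Phosphorylation was read by microfluidic mobility-shift separation of substrate and product; IC50 determined.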

Data set [5] concerns Tumour. Description: Drug uptake in tumor of nude rowett rat bearing human RT112 cells at 4.25 mg/kg, po administered as a single dose after 7 hrs by LC-MS/MS analysis. Set-up: dose 4.25 mg/kg, route oral. It counts as ADME, organism-based, Neoplasm, RT-112. Conditions: in vivo. A digest of the protocol:
as §1

Data set [6] concerns HT1197. Nature of the data set: Antiproliferative activity against human HT1197 cells after 72 hrs. Format: functional, cell-based. Conditions: HT1197, 72 h. A digest of the protocol:
(§4)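 Bladder cancer lines from ATCC or DSMZ were seeded in 96-well plates (RT4, RT112 at 8500 cells/well; others at 5000 cells/well) in growth medium. Compound dilutions or DMSO were added 24 h later and incubated 72 h. Cells were fixed with glutaraldehyde, stained with 0.05% methylene blue and eluted with 3% HCl, then OD650 nm was read.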

Data set [7] deals with Serine/threonine-protein kinase PLK1 (Homo sapiens, UniProt P53350). Description: Inhibition of recombinant PLK1. A digest of the protocol:
as §3

The target in data set [8] is Non-receptor tyrosine-protein kinase TYK2 (Homo sapiens, UniProt P29597). Description: Inhibition of recombinant TYK2. In a few lines:
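Purified recombinant kinases were tested under optimized conditions with peptide substrates. ATP was set at each kinase's Km. Phosphorylation was read out by microfluidic mobility shift, and IC50 values were determined.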

For data set [9], the system named is Rattus norvegicus. Description: Inhibition of FGFR autophosphorylation in RT112 tumor bearing nude rowett rat assessed as decrease in pFRS2 concentration at 8.51 mg/kg, po administered as a single dose after 16 hrs by Western blot analysis. It counts as functional, organism-based. Set-up: dose 8.51 mg/kg. A digest of the protocol:
(§5)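 RT112 subcutaneous xenografts in female nude Rowett rats (n = 4). Single oral gavage of the monophosphate salt at 4.25 or 8.51 mg/kg (free base equivalents) in acetic acid–acetate buffer pH 4.6/PEG300 (1:1). Tumors were collected at time points up to 24 h, frozen, homogenized and lysed. Western blots probed pFRS2(Tyr196) and pMAPK, with total FRS2, total MAPK or β-tubulin as loading controls.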

The nature of data set [10]: Inhibition of BCR-ABL-mediated proliferation of mouse BAF3 cells transformed with TEL-Kinase construct. It counts as cell-based.
The nature of data set [11]: Inhibition of recombinant S6K. In a few lines: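 Purified recombinant kinases with peptide substrates and ATP at each kinase's Km. Read-out was microfluidic mobility shift.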
In data set [12] the test system is Tumour. Description: Drug uptake in tumor of nude rowett rat bearing human RT112 cells at 8.51 mg/kg, po administered as a single dose after 3 hrs by LC-MS/MS analysis. Format: ADME, organism-based, Neoplasm, RT-112. Set-up: dose 8.51 mg/kg, route oral. Conditions: in vivo. A digest of the protocol: as §1
Data set [13] deals with RT-4. Description: Antiproliferative activity against human RT4 cells overexpressing wild type FGFR3 after 72 hrs. It counts as functional, cell-based. Conditions: RT-4, 72 h. In a few lines:
as §4

A short description of data set [14]: Tmax in plasma of RT112/luc1 cells implanted athymic nude mouse at 20 mg/kg, po by LC/MS/MS analysis. It counts as ADME, organism-based. Set-up: dose 20 mg/kg, route oral. A digest of the protocol: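 Female athymic nude mice carrying subcutaneous RT112/luc1 tumors (ca. 300–400 mm3). Dosing was 5 mg/kg iv by tail vein in NMP/PEG200 (1:9) or 20 mg/kg by oral gavage as a suspension in PEG300/D5W (2:1). Groups (n = 4) were sacrificed from 0.083 to 24 h. Plasma and tumor were measured by LC-MS/MS (LOQ 5 ng/mL, 10 ng/g). Noncompartmental analysis used the linear trapezoidal AUC; F was calculated from dose-normalized AUC.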

Data set [15] relates to Tumour. Description: Dose normalized AUC in tumor of RT112/luc1 cells implanted athymic nude mouse at 20 mg/kg, po by LC/MS/MS analysis. It counts as ADME, organism-based, Neoplasm. Set-up: dose 20 mg/kg, route oral. To be noted: in vivo. A digest of the protocol:
as §2

The test system of data set [16] is Rattus norvegicus. Description: Inhibition of FGFR autophosphorylation in RT112 tumour bearing po dosed nude Rowett rat assessed as decrease in pFRS2 concentration administered as a single dose by Western blot analysis. Format: functional, organism-based. A digest of the protocol: as §5
The test system of data set [17] is Mus musculus. Description: Antiangiogenic activity in FVB mouse agar chamber model assessed as inhibition of VEGF-induced angiogenesis at 10 to 50 mg/kg, po administered for 4 days. It counts as functional, organism-based. A digest of the protocol: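 Female FVB mice implanted subcutaneously with perfluoroalkoxy-Teflon chambers holding 0.8% agar with 20 U/mL heparin, with or without dog VEGF 2 μg/mL or bFGF 0.3 μg/mL. Oral dosing at 10, 30, 50 mg/kg/day in 10% NMP/PEG300 (5 mL/kg), started before implantation and continued 3 days. Capsules were removed 24 h after the last dose. Readout was capsule weight and Tie-2 by ELISA, as % inhibition against vehicle and no-growth-factor background.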

The test system of data set [18] is Tumour. Description: Drug uptake in tumour of nude Rowett rat bearing human RT112 cells at 8.51 mg/kg, po administered as a single dose after 24 hrs by LC-MS/MS analysis. It counts as ADME, organism-based, Neoplasm, RT-112. Set-up: dose 8.51 mg/kg, route oral. To be noted: in vivo. A digest of the protocol: as §1
Data set [19] has as its target Serine/threonine-protein kinase mTOR (Homo sapiens, UniProt P42345). Description: Inhibition of recombinant mTOR by luminescent kinase assay.
Data set [20] is described as follows: Cmax in Wistar rat at 5 mg/kg, iv after 5 mins by LC-MS/MS analysis. Format: ADME, organism-based. Set-up: dose 5 mg/kg, route intravenous. Conditions: in vivo. In a few lines: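 Female Wistar rats received either an iv femoral-vein dose of 5 mg/kg in NMP/PEG200 (1:9) or an oral dose of monophosphate salt at 10 mg/kg (free base) in acetate buffer pH 4.6/PEG300. Plasma was sampled by sublingual bleeding at 0.083–24 h (n = 4 staggered, or n = 3–4 serial). Plasma levels were measured by LC-MS/MS (LOQ 10 ng/mL).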

Data set [21] in a line: Oral bioavailability in Wistar rat at 10 mg/kg. It counts as ADME, organism-based. Conditions: in vivo. A digest of the protocol:
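Female Wistar rats received 5 mg/kg iv into the femoral vein in NMP/PEG200 (1:9), or the monophosphate salt orally at 10 mg/kg (free base) in acetate buffer pH 4.6/PEG300. Serial sublingual plasma samples were taken from 0.083 to 24 h.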

Data set [22] deals with Tumour. Description: Drug uptake in tumour of nude Rowett rat bearing human RT112 cells at 8.51 mg/kg, po administered as a single dose after 16 hrs by LC-MS/MS analysis. It counts as ADME, organism-based, Neoplasm, RT-112. Set-up: dose 8.51 mg/kg, route oral. To be noted: in vivo. In a few lines:
as §1

Sequence of MAP kinase-interacting serine/threonine-protein kinase 1 (Q9BUB5 whole entry): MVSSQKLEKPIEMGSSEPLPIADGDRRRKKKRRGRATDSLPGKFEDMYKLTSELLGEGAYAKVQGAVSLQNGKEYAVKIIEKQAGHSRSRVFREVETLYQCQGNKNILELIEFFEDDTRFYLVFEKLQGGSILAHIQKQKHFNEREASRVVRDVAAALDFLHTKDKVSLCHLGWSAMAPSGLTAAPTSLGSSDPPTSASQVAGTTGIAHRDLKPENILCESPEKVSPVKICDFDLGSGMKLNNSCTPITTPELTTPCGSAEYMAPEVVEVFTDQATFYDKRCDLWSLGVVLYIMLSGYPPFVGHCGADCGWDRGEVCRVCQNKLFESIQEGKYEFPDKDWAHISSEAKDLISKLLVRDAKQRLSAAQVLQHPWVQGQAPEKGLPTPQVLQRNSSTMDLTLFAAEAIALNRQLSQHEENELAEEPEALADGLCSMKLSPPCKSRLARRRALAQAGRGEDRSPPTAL
Sequence of Serine/threonine-protein kinase PLK1 (P53350 whole entry): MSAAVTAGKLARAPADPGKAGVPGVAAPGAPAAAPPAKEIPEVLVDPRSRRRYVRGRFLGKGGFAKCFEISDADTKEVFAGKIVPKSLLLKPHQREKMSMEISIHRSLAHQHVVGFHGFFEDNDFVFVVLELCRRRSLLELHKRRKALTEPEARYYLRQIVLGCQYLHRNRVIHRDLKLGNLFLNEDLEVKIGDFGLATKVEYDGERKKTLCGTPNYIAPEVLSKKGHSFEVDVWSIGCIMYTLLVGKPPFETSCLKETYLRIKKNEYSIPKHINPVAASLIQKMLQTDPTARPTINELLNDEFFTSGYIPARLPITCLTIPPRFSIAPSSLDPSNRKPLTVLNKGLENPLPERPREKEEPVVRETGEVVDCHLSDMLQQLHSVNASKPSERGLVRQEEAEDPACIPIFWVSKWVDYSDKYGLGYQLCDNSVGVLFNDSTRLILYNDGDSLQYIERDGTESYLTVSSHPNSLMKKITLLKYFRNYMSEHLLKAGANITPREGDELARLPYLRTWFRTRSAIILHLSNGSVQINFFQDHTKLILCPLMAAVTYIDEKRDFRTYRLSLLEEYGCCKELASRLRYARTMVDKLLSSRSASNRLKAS
Sequence of Non-receptor tyrosine-protein kinase TYK2 (P29597 whole entry): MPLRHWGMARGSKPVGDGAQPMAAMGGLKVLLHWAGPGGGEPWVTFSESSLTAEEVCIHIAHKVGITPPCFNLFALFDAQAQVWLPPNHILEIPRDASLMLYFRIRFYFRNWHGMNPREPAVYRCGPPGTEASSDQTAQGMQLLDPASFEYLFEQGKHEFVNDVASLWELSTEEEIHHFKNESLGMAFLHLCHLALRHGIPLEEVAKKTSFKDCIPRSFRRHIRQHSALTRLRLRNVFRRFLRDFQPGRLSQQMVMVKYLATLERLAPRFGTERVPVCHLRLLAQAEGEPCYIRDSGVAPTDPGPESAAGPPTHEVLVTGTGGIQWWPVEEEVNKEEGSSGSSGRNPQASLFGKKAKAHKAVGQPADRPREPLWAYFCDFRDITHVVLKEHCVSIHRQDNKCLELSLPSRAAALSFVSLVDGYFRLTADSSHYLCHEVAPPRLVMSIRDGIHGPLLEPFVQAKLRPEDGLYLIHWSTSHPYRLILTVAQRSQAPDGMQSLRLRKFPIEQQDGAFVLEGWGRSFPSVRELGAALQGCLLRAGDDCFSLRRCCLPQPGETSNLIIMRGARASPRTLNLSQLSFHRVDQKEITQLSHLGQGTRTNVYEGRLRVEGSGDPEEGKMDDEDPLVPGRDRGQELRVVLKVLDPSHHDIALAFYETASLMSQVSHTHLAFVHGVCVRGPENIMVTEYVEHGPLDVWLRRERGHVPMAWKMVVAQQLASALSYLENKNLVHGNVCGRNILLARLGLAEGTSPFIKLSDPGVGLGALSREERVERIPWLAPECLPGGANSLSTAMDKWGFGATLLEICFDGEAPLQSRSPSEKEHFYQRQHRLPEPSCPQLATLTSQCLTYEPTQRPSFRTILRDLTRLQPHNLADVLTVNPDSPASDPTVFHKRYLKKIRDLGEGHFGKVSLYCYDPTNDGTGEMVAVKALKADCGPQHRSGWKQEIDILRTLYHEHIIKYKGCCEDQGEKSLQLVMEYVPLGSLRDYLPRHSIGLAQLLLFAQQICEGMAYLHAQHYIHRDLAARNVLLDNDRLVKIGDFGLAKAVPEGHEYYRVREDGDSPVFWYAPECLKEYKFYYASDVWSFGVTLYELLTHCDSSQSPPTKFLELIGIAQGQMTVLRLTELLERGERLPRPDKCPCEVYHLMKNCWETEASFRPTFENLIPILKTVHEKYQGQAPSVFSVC
Sequence of Phosphatidylinositol 4-kinase beta (Q9UBF8 whole entry): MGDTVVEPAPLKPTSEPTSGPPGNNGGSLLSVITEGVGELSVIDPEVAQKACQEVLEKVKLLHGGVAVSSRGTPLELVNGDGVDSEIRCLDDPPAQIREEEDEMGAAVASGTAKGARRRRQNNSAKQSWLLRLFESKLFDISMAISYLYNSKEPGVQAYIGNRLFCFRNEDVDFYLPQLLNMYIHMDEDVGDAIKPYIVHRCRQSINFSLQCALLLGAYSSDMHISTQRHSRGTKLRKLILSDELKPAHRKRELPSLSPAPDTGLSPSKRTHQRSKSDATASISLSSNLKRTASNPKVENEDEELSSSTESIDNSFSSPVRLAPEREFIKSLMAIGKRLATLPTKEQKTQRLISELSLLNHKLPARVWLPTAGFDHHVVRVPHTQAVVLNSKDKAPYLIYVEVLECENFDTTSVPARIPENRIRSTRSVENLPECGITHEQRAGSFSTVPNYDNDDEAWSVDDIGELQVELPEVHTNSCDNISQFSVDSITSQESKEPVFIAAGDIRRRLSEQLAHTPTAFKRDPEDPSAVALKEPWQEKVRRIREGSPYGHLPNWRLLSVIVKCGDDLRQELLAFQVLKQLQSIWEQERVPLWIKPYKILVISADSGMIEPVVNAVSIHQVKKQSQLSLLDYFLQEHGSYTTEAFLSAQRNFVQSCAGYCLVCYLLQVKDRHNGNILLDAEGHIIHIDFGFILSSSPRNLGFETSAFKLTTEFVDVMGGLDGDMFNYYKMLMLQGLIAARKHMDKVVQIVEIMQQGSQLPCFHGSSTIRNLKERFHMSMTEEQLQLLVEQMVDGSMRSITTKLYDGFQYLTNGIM

For `CCN1CCN(c2ccc(Nc3cc(N(C)C(=O)Nc4c(Cl)c(OC)cc(OC)c4Cl)ncn3)cc2)CC1.O=P(O)(O)O` [INFIGRATINIB PHOSPHATE], the IC50 was above 9 µM in [1]; above 10 µM in [4]; 1160 nM in [6]; above 10 µM in data set [7]; above 10 µM in [8]; 2190 nM in data set [10]. The 50% inhibitory concentration (IC50) in [11] was above 10 µM; in data set [13], 30 nM; in data set [19] it was above 10 µM. In addition, the Drug uptake in data set [2] is reported as 0.3 nmol/g; in data set [5], 0.65 nmol/g; in [12], 1.96 nmol/g; in [18], 0.32 nmol/g; in data set [22], 0.62 nmol/g. The values for the highest concentration (Cmax) in data set [3] and in [20] were 420 nM and 970 nM, respectively. The inhibition entry in data set [9] is “Active”. Moreover, in data set [14], the Tmax is 1 h. Moreover, in data set [15], the AUC/dose is 1.85 nmol·h/g. The Activity entry in data set [16] is “Dose-dependent effect”. Also, the inhibition result in [17] is “inactive”. The molecule further had a bioavailability in [21] of 51%.
